Results as given in ChEMBL document CHEMBL1141015, “Discovery of diacylphloroglucinols as a new class of GPR40 (FFAR1) agonists” (Bioorg Med Chem Lett, 2008).
The source made the active and inactive calls. No cut-off for these calls is given here.

Key:
[1] = biological target: T1, Free fatty acid receptor 1 (Homo sapiens, UniProt O14842); assay: Agonist activity at human GPR40 expressed in CHOK1 cells assessed as effect on calcium flux at 10 uM by fluorescence assay; assay type: functional, cell-based; conditions: CHO-K1
T1 sequence (O14842 whole entry): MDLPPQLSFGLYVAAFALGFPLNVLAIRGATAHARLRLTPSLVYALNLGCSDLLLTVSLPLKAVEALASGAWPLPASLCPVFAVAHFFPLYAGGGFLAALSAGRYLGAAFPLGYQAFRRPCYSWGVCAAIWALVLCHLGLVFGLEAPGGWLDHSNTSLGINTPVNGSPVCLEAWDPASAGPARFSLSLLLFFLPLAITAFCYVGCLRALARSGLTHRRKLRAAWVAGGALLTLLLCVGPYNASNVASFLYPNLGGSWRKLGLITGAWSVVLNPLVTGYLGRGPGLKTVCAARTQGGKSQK
How it was run: (§1)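 CHO K1 cells stably transfected with hGPR40 (vector pCDN), seeded 10,000 cells/well on poly-D-lysine plates, 48 h culture; loaded 1 h with 2.5 µM Fluo-4AM in 10 mM Hepes, 2.5 mM probenecid, HBSS pH 7.5, washed thrice, 37 °C; Ca²⁺ flux read on FlexStation as fold over control; mock-transfected CHO K1 cells run in parallel for specificity.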

[2] = biological target: T1, Free fatty acid receptor 1; assay: Activity at human GPR40 expressed in CHOK1 cells assessed as inhibition of linoleic acid-induced calcium flux by fluorescence assay; assay type: functional, cell-based; conditions: CHO-K1
[3] = biological target: T1, Free fatty acid receptor 1; assay: Agonist activity at human GPR40 expressed in CHOK1 cells assessed as fold increase in calcium flux at 10 uM by fluorescence assay relative to control; assay type: functional, cell-based; conditions: CHO-K1; how it was run: as §1
[4] = biological target: T1, Free fatty acid receptor 1; assay: Agonist activity at GPR40 expressed in CHO cells by FLIPR assay; assay type: functional, cell-based
How it was run: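 CHO-K1 cells stably transfected with hGPR40 (pCDN vector), seeded and grown 48 h, loaded 1 h with Fluo-4AM in 10 mM Hepes/Ca²⁺/2.5 mM probenecid HBSS pH 7.5, washed thrice, held at 37 °C. FlexStation calcium flux read as fold over control. EC50 from dose–response curves; efficacy as % of maximal linoleic acid response. Mock-transfected CHO-K1 run in parallel.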

[5] = biological target: Free fatty acid receptor 1 (Mus musculus, UniProt Q76JU9); assay: Agonist activity at mouse GPR40 expressed in HEK293 cells; assay type: functional, cell-based
Sequence of Free fatty acid receptor 1 (Mus musculus, UniProt Q76JU9) (Q76JU9 whole entry): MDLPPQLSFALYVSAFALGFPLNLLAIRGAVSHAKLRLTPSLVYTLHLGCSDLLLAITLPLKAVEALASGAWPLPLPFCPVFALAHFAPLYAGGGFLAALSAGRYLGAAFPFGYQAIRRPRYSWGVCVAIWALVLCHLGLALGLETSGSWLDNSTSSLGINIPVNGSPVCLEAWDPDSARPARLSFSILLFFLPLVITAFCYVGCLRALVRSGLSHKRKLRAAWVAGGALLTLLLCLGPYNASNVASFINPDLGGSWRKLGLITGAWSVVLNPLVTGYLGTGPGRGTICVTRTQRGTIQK

[6] = biological target: T1, Free fatty acid receptor 1; assay: Agonist activity at GPR40; assay type: functional
[7] = biological target: T1, Free fatty acid receptor 1; assay: Agonist activity at human GPR40 expressed in CHOK1 cells assessed as maximal response at 10 uM by fluorescence assay relative to linoleic acid; assay type: functional, cell-based; conditions: CHO-K1; how it was run: as §1
[8] = biological target: T1, Free fatty acid receptor 1; assay: Agonist activity at human GPR40 expressed in CHOK1 cells by fluorescence assay; assay type: functional, cell-based, CHO-K1; how it was run: as §1
[9] = system: HIT-T15; assay: Induction of insulin secretion in Syrian golden hamster HIT-T15 cells at 10 uM; assay type: functional, cell-based; conditions: Mesocricetus auratus
How it was run: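 HIT-T15 hamster pancreatic cells treated with 10 µM compound; insulin secretion measured, with linoleic acid as reference.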

[10] = biological target: T1, Free fatty acid receptor 1; assay: Activation at GPR40 expressed in HEK293 cells at 100 uM by calcium mobilization-based FLIPR assay; assay type: functional, cell-based
[11] = biological target: T1, Free fatty acid receptor 1; assay: Agonist activity at GPR40 at 100 uM; assay type: functional

Structure (SMILES)	Activity [1]	Activity [2]	fold change (FC) [3]	other results
CC(C)CC(=O)c1c(O)cc(OCCO)c(C(=O)CC(C)C)c1O	inactive	inactive	1.02	
O=C(/C=C/C(=O)c1c(O)cc(O)cc1O)c1c(O)cc(O)cc1O	inactive	inactive	1.01	
O=C(O)CCCC(=O)c1c(O)cc(O)cc1O	inactive	inactive	1	
CCCCOc1ccc(C)cc1-c1ccc(COc2ccc3c(c2)CCC[C@H]3CC(=O)O)cc1				EC50 [4]: < 100 nM
CCCCCCCCC1SC(=O)NC1=O (stereo unspecified)				EC50 [5]: 7940 nM
O=C(O)CCc1ccc(OCc2ccc(CC(CCc3ccccn3)c3nc(-c4ccccc4)cs3)cc2)cc1 (stereo unspecified)				EC50 [6]: 19 nM
CCCCc1c(O)c(C(=O)CC(C)C)c(O)c(C(=O)CC(C)C)c1O	Active		2.12	Activity [7]: 84.5%; EC50 [8]: 970 nM
CC(C)CC(=O)c1c(O)cc(O)cc1O	inactive	inactive	1.12	
CCCCC/C=C\C/C=C\CCCCCCCC(=O)O [LINOLEIC ACID]	Active		2.55	EC50 [6]: 540 nM; EC50 [8]: 540 nM
CCCCCCCCCCCCCCCCCC(=O)c1c(O)cc(O)c(C(=O)CCCCCCCCCCCCCCCCC)c1O	inactive	inactive	1.19	
CC(C)C(=O)c1c(O)cc(O)c(C(=O)C(C)C)c1O	Active		2.31	Activity [9]: Active; Activity [7]: 88.7%; EC50 [8]: 8000 nM
CCCCCCCCCCCCCCCC(=O)c1c(O)cc(O)c(C(=O)CCCCCCCCCCCCCCC)c1O	inactive	inactive	1.02	
CCCCCCCC(=O)c1c(O)cc(O)c(C(=O)CCCCCCC)c1O	inactive	inactive	1.21	
CCCCOc1cc(O)c(C(=O)CC(C)C)c(O)c1C(=O)CC(C)C	inactive	inactive	1.02	
CCCCCCCCCCCC(=O)c1c(O)cc(O)c(C(=O)CCCCCCCCCCC)c1O [DIDODECANOYLPHLOROGLUCINOL]	Active		2.33	Activity [9]: Active; Activity [7]: 100%; EC50 [8]: 70 nM
CCCCOc1cc(OCCCC)c(C(=O)CC(C)C)c(O)c1C(=O)CC(C)C	inactive	inactive	1.35	
CC#CC(CC(=O)O)c1ccc(OC2CCc3cc(-c4cccs4)ccc32)cc1 (stereo unspecified)				EC50 [6]: 10 nM
O=C(O)CCc1ccc2oc(Nc3cccc(Cl)c3Cl)nc2c1				Activity [10]: 111%
Cc1cccc(C)c1-c1cccc(COc2ccc(Cn3oc(=O)[nH]c3=O)cc2)c1				EC50 [6]: 260 nM
O=C(O)[C@H]1[C@@H]2Oc3cc(Oc4ccc(C(F)(F)F)cc4Cl)ccc3[C@@H]21				EC50 [4]: 0.1 nM
CC(C)CC(=O)c1c(O)c(Cc2c(O)c(C(=O)CC(C)C)c(O)c(C(=O)CC(C)C)c2O)c(O)c(C(=O)CC(C)C)c1O	inactive	inactive	1.11	
CCCCOc1cc(O)c(C(=O)CC(C)C)c(OCCCC)c1C(=O)CC(C)C	inactive	inactive	1.46	
O=C(O)CCCCCCCNc1ncc(-c2ccccc2)c(-c2ccccc2)n1				Activity [10]: 104%
CC(C)CC(=O)c1c(O)cc(O)c(C(=O)CC(C)C)c1O	Active		1.89	Activity [9]: Active; Activity [7]: 102%; EC50 [8]: 6000 nM
CC(C)CC(=O)c1c(O)cc(O)c(C(=O)CCCC(=O)O)c1O	inactive	inactive	1	
Cc1cc(OCC2(C)COC2)cc(C)c1-c1cccc(COc2ccc(C3CC3C(=O)O)cc2)c1 (stereo unspecified)				Activity [11]: 119%
O=C(CCl)c1c(O)cc(O)c(C(=O)CCl)c1O	inactive	inactive	1.21	
